PAX8 inh HTS – inhibitors of PAX8-driven TPO luciferase reporter, primary screen, RMG-I cells, single concentration | SteadyGlo, 24 h | inhibition, % at 12.6 µM | 360,000 compounds, 1.2% hits;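 active means mean replicate inhibition at least 60% with every replicate also reaching 60%; inconclusive means only one of the two criteria is met; inactive means mean below 60% and not all replicates reaching 60%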;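 further: luciferase light reporting Pax8 driven TPO promoter activity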
PGC1a acetyl inh – inhibitors of PGC1a acetylation signal, primary screen, cell-based, U2OS, AlphaScreen, inhibitor mode; AlphaScreen anti-acetyl-lysine; with virally co-expressed GCN5 acetyltransferase; inhibition, % at 15.6 µM; 350,000 compounds, 0.17% hits; AID 651687, 2012;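 active means every replicate shows inhibition of at least 40%; inconclusive means mean inhibition at least 40% but some replicate below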
FGF22 binding – binders of human FGF22 protein, primary screen, FGF22 synaptogenesis inhibitor project, biophysical, thermal shift, single point. 340,000 compounds, 1.5% hits. recombinant FGF22 thermal shift, SYPRO orange fluorescence; percent of sucrose octasulfate shift, DMSO zero. activity (Tm shift, normalised), % at 9.99 µM. AID 651658, 2012;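 active means mean Tm shift, scaled 0 neutral to 100 positive control, at about 1.3% or above, every replicate too, limit read from the data; inconclusive means no clear call, values can overlap the other calls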
Target sequence (Q9HCT0 whole entry, looked up): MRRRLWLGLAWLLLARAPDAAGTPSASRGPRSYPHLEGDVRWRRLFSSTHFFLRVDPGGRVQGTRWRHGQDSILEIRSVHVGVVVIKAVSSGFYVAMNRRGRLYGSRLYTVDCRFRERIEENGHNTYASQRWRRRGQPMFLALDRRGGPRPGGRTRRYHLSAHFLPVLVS
HIV Env fusion – inhibitors of HIV-1 Env-driven cell-cell fusion, primary screen, HeLa-JRFL effector, CEM21 target cells, luciferase; AID 651610, 2012; 360,000 compounds, 1.1% hits; inhibition, % at 12.3 µM;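 active means mean replicate inhibition score of at least 50 and every replicate individually at or above 50; inconclusive means only one of the two criteria met; inactive means mean below 50 and not all replicates reaching 50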
FN deposit inh – inhibitors of fibronectin matrix deposition, primary screen, AH1F cells, Alexa488-fibronectin fluorescence, plate reader; AH1F fibroblasts, overnight; inhibition, % at 12.6 µM; 350,000 compounds, 0.086% hits;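 active means mean inhibition across replicates of 30% or more, regardless of how many single replicates reach that level; inconclusive means mean under 30% yet at least half of replicates reach 30%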
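Material: AH1F fibroblasts assembling fluorescent fibronectin matrix; amount: 10000 AH1F cells/well; medium: DMEM, 2% serum; reagent: Alexa488-fibronectin, 24 nM final in well; dosing: single compound dose, delivered by pin transfer; incubation: 1 h adhesion, overnight exposure; detection: fluorescence after three HBSS washes, excitation 485 nm, emission 525 nm; measure: fibronectin deposition inhibition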
EWS-Fli block – EWS/Fli-driven NR0B1 reporter inhibitors, primary screen, A673 cells, NR0B1 luciferase, luminescence, MLPCN library | viability-normalised | inhibition, % at 12.6 µM | 350,000 compounds, 0.67% hits;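 active means mean inhibition of at least 50% after viability correction, with every replicate also passing that limit; inconclusive means mean reaches 50% but only one of two replicates passes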;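 further: firefly luciferase signal divided by Alamar Blue viability fluorescence both relative to DMSO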
Each line names hits and unclear results; the compound was inactive in the other large screens. The list is not random: actives were taken first. Their share in the collection is about 3.1%.

CS(=O)(=O)N(C(=O)NC(=O)NC12CC3CC(CC(C3)C1)C2)C1CCCCC1	FGF22 binding 44.1
CCOc1ccc(NC(=S)NCCCN2CCN(C3CCCCC3)CC2)cc1	none (no result: HIV Env fusion)
COC(=O)c1ccccc1S(=O)(=O)NC(=O)c1ccccc1	none (no result: PAX8 inh HTS, FGF22 binding, HIV Env fusion, FN deposit inh, EWS-Fli block)
CC1CCN(S(=O)(=O)c2ccc(NC(=O)c3ccncc3)cc2)CC1	none (no result: FN deposit inh)
CCC(=O)c1ccc(OCc2ccc(C#N)cc2)cc1	none
CC(=O)c1cccc(NC(=O)Nc2ccc(C(=O)N3CCOCC3)cc2)c1	HIV Env fusion 63.1 (no result: PAX8 inh HTS, FGF22 binding, EWS-Fli block)
COc1ccc(CC(=O)NCc2nnc(SCc3ccc(C)cc3)n2C)cc1	FGF22 binding 43.3 (no result: PGC1a acetyl inh)
CC(C)NC(=O)Nc1cccc2c1O[C@H](CN(C)C(=O)NC1CCCCC1)[C@H](C)CN([C@@H](C)CO)C2=O	none (no result: FN deposit inh)
O=C(Nc1cccc(Cl)c1)Nc1nnc(CSCCOc2ccc(Cl)cc2)s1	PAX8 inh HTS 107.1 (no result: FGF22 binding, HIV Env fusion, EWS-Fli block)
C[C@H](CO)N1C[C@H](C)[C@@H](CN(C)C(=O)Nc2cccc3ccccc23)Oc2ccc(NC(=O)Cc3ccccc3)cc2CC1=O	FGF22 binding 1.6 (no result: FN deposit inh)
CC(C)(C)c1ccc(OCCC(=O)Nc2cccc(S(=O)(=O)N3CCOCC3)c2)cc1	HIV Env fusion 75 (no result: FN deposit inh)
C[C@@H]1CN([C@@H](C)CO)C(=O)c2cc(NC(=O)CCCN(C)C)ccc2O[C@@H](C)CCCCO[C@H]1CN(C)Cc1ccc(C(F)(F)F)cc1	none (no result: PAX8 inh HTS, FN deposit inh)
COc1cccc(-c2nc(-c3ccccc3)no2)c1	none (no result: FGF22 binding, EWS-Fli block)
CO[C@@H]1CN(C)C(=O)c2ccc(NC(=O)C3CCOCC3)cc2OC[C@@H](C)NC[C@@H]1C	none (no result: PAX8 inh HTS)
COc1ccc(S(=O)(=O)N(C)C[C@@H]2Oc3ncc(Br)cc3C(=O)N([C@H](C)CO)C[C@@H]2C)cc1	none (no result: PAX8 inh HTS)
COc1cccc(C(=O)NCC2(c3ccc(OC)c(OC)c3)CCCC2)c1	none
CC(C)(C)N1C(=O)[C@H]2[C@@H](c3ccc(Br)cc3)N3C(=O)N(c4cccc(F)c4)C(=O)[C@@]3(Cc3ccccc3)[C@H]2C1=O	HIV Env fusion inconclusive (no result: PGC1a acetyl inh)
O=C(CNc1ccc(Br)cc1)c1ccccc1	none (no result: PAX8 inh HTS, PGC1a acetyl inh, FGF22 binding, EWS-Fli block)
COc1ccc(Nc2nc3c(C)cccc3cc2C#N)cc1	FGF22 binding 43.0
C[C@@H]1CN([C@H](C)CO)S(=O)(=O)c2ccc(C#CC3CC3)cc2O[C@@H]1CN(C)C(=O)CN(C)C	none (no result: PAX8 inh HTS, FN deposit inh)
C[C@H](CO)N1C[C@H](C)[C@@H](CN(C)Cc2ccc(C(=O)O)cc2)OCCCC[C@H](C)Oc2ccc(NS(=O)(=O)c3ccc(Cl)cc3)cc2C1=O	none
Cc1cc(Nc2cccc(C(F)(F)F)c2)cc(=O)n1-c1cccc(C(F)(F)F)c1	HIV Env fusion 67 (no result: PGC1a acetyl inh)
Cc1cnc(CN2CCc3c([nH]c4ccccc34)C2CC(C)C)[nH]1 (centres undefined)	FGF22 binding 43
COc1ccc(CC(=O)Nc2cc(S(=O)(=O)N3CCOCC3)ccc2N2CCOCC2)cc1	FGF22 binding 43.4 (no result: PGC1a acetyl inh)
CC1=C(C(=O)OCc2ccc3c(c2)OCO3)C(c2ccccc2)NC(=O)N1 (centres undefined)	PGC1a acetyl inh 55.5, HIV Env fusion 107.1 (no result: PAX8 inh HTS, FGF22 binding, EWS-Fli block)
CCCCc1nnc(NC(=O)CCS(=O)(=O)c2ccc(C)cc2)s1	PAX8 inh HTS 78.8 (no result: PGC1a acetyl inh)
COCCNC(=S)N1CCN(C(c2ccccc2)c2ccccc2)CC1	none (no result: PGC1a acetyl inh, EWS-Fli block)
O=C(C[C@H]1C=C[C@@H](NC(=O)C2CCC2)[C@H](CO)O1)NCCCN1CCOCC1	none
C[C@H](CO)N1C[C@H](C)[C@H](CN(C)Cc2cccc(F)c2)Oc2ncc(-c3cccc(F)c3)cc2C1=O	none (no result: PAX8 inh HTS, FGF22 binding)
O=C(C[C@@H]1C[C@@H]2c3cc(NS(=O)(=O)c4ccc(F)cc4)ccc3O[C@@H]2[C@H](CO)O1)NCc1ccncc1	none (no result: PAX8 inh HTS, HIV Env fusion)
C[C@H]1CN([C@@H](C)CO)C(=O)c2ccccc2-c2ccccc2CO[C@@H]1CN(C)Cc1cccc(F)c1	none (no result: PAX8 inh HTS, PGC1a acetyl inh, FGF22 binding, HIV Env fusion, EWS-Fli block)
O=C(C[C@H]1C/C=C/CC[C@H](Cc2ccc(F)cc2)C(=O)O[C@H](c2ccccc2)CNC1=O)NCCO	HIV Env fusion inconclusive (no result: PGC1a acetyl inh)
COc1ccc(NC(=O)C(=O)NCC2CCCN2S(=O)(=O)c2cccs2)cc1 (centres undefined)	HIV Env fusion 83 (no result: PGC1a acetyl inh)
CCc1ccc(NC(=O)c2nc(S(=O)(=O)Cc3ccccc3)ncc2Cl)cc1	HIV Env fusion inconclusive, FN deposit inh 50.8 (no result: PGC1a acetyl inh, EWS-Fli block)
COc1ccc(CN2CC(=O)N3[C@H]4c5cc(C)ccc5OC[C@@H]4[C@H](c4ccccc4)[C@]3(C)C2=O)cc1	none
CCC(=O)N(C)C[C@@H]1Oc2ncc(-c3ccc(F)cc3)cc2C(=O)N([C@@H](C)CO)C[C@H]1C	none (no result: PAX8 inh HTS)
[N-]=[N+]=NCc1ccccc1C[C@@]1(C(=O)N2CCCCC2)N=C(c2ccc(OCCCO)cc2)O[C@@H]1c1ccccc1	none (no result: PGC1a acetyl inh, FN deposit inh)
CCc1nnc(NC(=O)CCS(=O)(=O)c2ccccc2)s1	none
CCN(Cc1cnn(C)c1)C(=O)c1ccc(OC2CCN(S(=O)(=O)N(C)C)CC2)cc1	FGF22 binding 43.7
COc1ccccc1S(=O)(=O)N1CC[C@H]2[C@H](CO)Nc3ccc(-c4ccc(F)cc4)cc3[C@H]21	PAX8 inh HTS 71.8 (no result: HIV Env fusion)
C[C@@H]1CCCCO[C@H](CN(C)C(=O)NC2CCCCC2)[C@@H](C)CN([C@H](C)CO)C(=O)c2cc(NC(=O)Nc3cccc4ccccc34)ccc2O1	none (no result: FN deposit inh)
CO[C@@H]1CN(C)C(=O)c2cc(NC(C)=O)ccc2OC[C@H](C)N(Cc2nccs2)C[C@@H]1C	none (no result: PAX8 inh HTS)
COc1ccc(CCN2C(=O)CSC2c2ccc(OC)c(OC)c2)cc1OC (centres undefined)	none (no result: PGC1a acetyl inh)
O=C(/C=C/c1ccccc1)Oc1ccccc1C(=S)N1CCOCC1	FGF22 binding 43.2 (no result: PGC1a acetyl inh)
O=[N+]([O-])c1ccc(Nc2ccc(N3CCOCC3)cc2)c([N+](=O)[O-])c1	PAX8 inh HTS 90 (no result: FN deposit inh)
CCC(=O)N1CCc2cc(S(=O)(=O)N(C)c3ccc(OC)cc3OC)ccc21	none
O=C(C[C@@H]1C/C=C/CC[C@@H](Cc2ccc(F)cc2)C(=O)O[C@H](c2ccccc2)CNC1=O)NCCO	HIV Env fusion 83 (no result: PGC1a acetyl inh)
CC(C)(C)[Si](C)(C)OC[C@@H]1[C@H]2c3ccccc3O[C@]1(C)NC(=S)N2C(=O)c1ccccc1	PAX8 inh HTS 95.2 (no result: FN deposit inh)
COc1cc(/C=N/Nc2nc(Nc3ccc(C)cc3)nc(-n3nc(C)cc3C)n2)cc(OC)c1OC	PAX8 inh HTS 89 (no result: FGF22 binding, EWS-Fli block)

Screening results from PubChem.
